# High-throughput results: PubChem BioAssay, The Scripps Research Institute Molecular Screening Center
# S1P4 ag: human S1P4 receptor agonism | O95977 | S1P4-expressing cell line, agonist reporter assay | activation, % at 4.98 µM | hit rate 0.35% among 220,000; in the data active means activation above about 11%;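 further: 0% = DMSO vehicle and 100% = reference agonist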
# NPY-Y1 antag: antagonists of human neuropeptide Y receptor Y1; hit rate 1% among 200,000; inhibition, % at 3.6 µM; P25929; HEK293-CNG Y1 cells, membrane potential fluorescence; NPY at EC95, then isoproterenol;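 active means inhibition above the campaign mean inhibition of all tested compounds plus 3 SD, cut at about 20% in these data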;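 further: 0% = DMSO wells given NPY plus isoproterenol and 100% = isoproterenol alone without NPY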
# Target sequence (P25929 whole entry, looked up): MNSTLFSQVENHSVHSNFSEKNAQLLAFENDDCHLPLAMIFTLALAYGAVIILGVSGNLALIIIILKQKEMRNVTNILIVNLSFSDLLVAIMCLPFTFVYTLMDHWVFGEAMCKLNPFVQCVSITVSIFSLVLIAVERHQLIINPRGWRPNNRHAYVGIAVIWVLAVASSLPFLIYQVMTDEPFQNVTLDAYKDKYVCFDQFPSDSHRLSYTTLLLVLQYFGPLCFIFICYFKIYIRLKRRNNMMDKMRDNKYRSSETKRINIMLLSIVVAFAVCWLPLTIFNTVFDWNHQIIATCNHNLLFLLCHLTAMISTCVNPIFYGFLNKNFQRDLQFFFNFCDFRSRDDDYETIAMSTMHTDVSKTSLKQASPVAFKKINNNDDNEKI
#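 Benchmarks – high control isoproterenol alone, low control NPY with isoproterenol · Material – HEK293 Y1/CNG channel cell line · Times – dye 3 h, compound 60 min room temperature, stimulation 45 min · Probe or stimulus – NPY (25 nM), isoproterenol (1 µM), Ro 20-1724 (25 µM) · Evaluation – % inhibition of NPY effect · Signal – fluorescence, membrane potential probe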
# NPY-Y2 PAM-ag: potentiators or agonists of human neuropeptide Y receptor Y2. cells expressing NPY-Y2, potentiator/agonist read-out. AID 1359. P49146. hit rate 0.45% among 220,000. activation, % at 3.6 µM; in the data active means activation above about 27%;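 further: cells stimulated with NPY near EC25 plus isoproterenol at EC100; 0% = vehicle plus submaximal agonist and 100% = vehicle plus saturating agonist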
# NPY-Y2 antag: antagonists of human neuropeptide Y receptor Y2; NPY-Y2 expressing cells, antagonist mode; hit rate 0.99% among 140,000; AID 793; inhibition, % at 2.7 µM; P49146; in the data active means inhibition above about 17%;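 further: 0% = vehicle with agonist challenge and 100% = reference antagonist with challenge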
# S1P4 antagonist: blocks the human S1P4 receptor. inhibition, % at 4.98 µM. S1P4-expressing cells, antagonist mode, reporter read-out. AID 1510. O95977. hit rate 0.26% among 220,000; in the data active means inhibition above about 29%;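 further: 0% = wells stimulated with agonist and 100% = vehicle wells without agonist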
# NPY-Y1 PAM-ag: potentiates or activates human NPY-Y1 receptor; AID 1304; P25929; activation, % at 3.6 µM; hit rate 0.37% among 220,000; NPY-Y1 expressing cells, potentiator/agonist activation; in the data active means activation above about 33%, passing the limit was not always enough;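 further: cells stimulated with NPY at EC10 then isoproterenol at EC100; 0% = low agonist plus stimulus and 100% = saturating agonist plus stimulus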
# NPY-Y1 antag ct: counter-screen for NPY-Y2 antagonists: human NPY-Y1 antagonism | shares compounds with NPY-Y2 antag | cell-based NPY-Y1 antagonism counterscreen | inhibition, % at 3.6 µM | hit rate 19% among 710 | AID 1256; in the data active means inhibition above about 20%;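 further: cells challenged with NPY then isoproterenol with cAMP sensed through a CNG channel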
# NPY2 antag conf: confirmation of human neuropeptide Y receptor Y2 antagonists; shares compounds with NPY-Y2 antag; HEK293 NPY-Y2 CNG channel, membrane potential fluorescence; inhibition, % at 2.8 µM; hit rate 32% among 710; AID 1257;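 active means mean inhibition of triplicate wells above the hit cutoff set in the primary screen, cut at about 17% in these data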;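 further: 0% = DMSO with NPY challenge and 100% = BIIE0246 high control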
# The depositor's hits bear a star; x = no result given. A selection: hits, their analogues and other compounds. The true share with any hit is near 2.4%.
SMILES,S1P4 ag,NPY-Y1 antag,NPY-Y2 PAM-ag,NPY-Y2 antag,S1P4 antagonist,NPY-Y1 PAM-ag,NPY-Y1 antag ct,NPY2 antag conf
Clc1cccc(CSc2nnc(-c3ccccn3)n2Cc2ccco2)c1,0,-1,-13,20*,0,22,12,8
O=S(=O)(Nc1ccc(C(F)(F)F)cc1)c1cnc[nH]1,0,2,10,0,-11,12,x,x
CC[n+]1ccc(C(=O)NCc2ccccc2)cc1,1,3,-7,x,-58,5,x,x
CCN(CC)C(C(=O)Nc1ccc(C(C)C)cc1)c1ccc2c(c1)OCO2 (centres undefined),0,16,-14,18*,7,-6,7,14
CCN(CC)S(=O)(=O)c1ccc(/C=C/C(=O)Nc2ccc(Br)cc2F)cc1,-2,18,11,17*,-23,-27,29*,17*
CSC1=NCCN1C(=O)c1c(-c2c(F)cccc2Cl)noc1C,1,x,3,x,0,20,x,x
Cc1cc(Cl)ccc1C(=O)C1CCCN(C(=O)c2snnc2C)C1 (centres undefined),1,-2,6,x,-1,13,x,x
CCC(Oc1ccc2c(=O)c(-c3ccccc3OC)coc2c1)C(=O)OCc1ccccc1 (centres undefined),1,2,-18,37*,-8,-17,6,66*
Cc1nc(-c2ccccc2)sc1C(=O)CSc1ccc(Cl)cc1,0,17,-3,20*,-9,-12,14,25*
N#Cc1ccc(-c2cccnc2)nc1SCc1ccc(Cl)c(Cl)c1,0,4,10,27*,-3,2,19,21*
CCOC(=O)c1c(C)[nH]c(C(=O)COC(=O)c2ccc(O)cc2O)c1C,-1,x,0,x,-6,2,x,x
CC1CCN(CCOc2cccc(Br)c2)CC1,-4,5,-5,5,-6,-32,x,x
Cc1nc(SC2CC(=O)N(c3ccccc3)C2=O)nc2c1CCCC2 (centres undefined),1,19,-31,21*,9,-15,17,14
Cc1ccc(NC(=S)NCc2ccc3c(c2)OCO3)cc1C,1,12,-25,18*,-5,-14,15,18*
CCCCCC(=O)NC(=S)Nc1ccc(Br)cc1C,0,1,-1,20*,-5,13,10,19*
COc1ccc(C(=O)NN)cc1,-1,x,-2,x,6,13,x,x
Cc1cc(Cl)c(OCCCNCc2ccccc2)c(Br)c1,-3,14,-14,18*,9,-50,17,23*
COc1cc(/C=C2\SC(=S)N(NS(=O)(=O)c3ccccc3)C2=O)cc(OC)c1OC,0,x,-22,x,-32,-10,x,x
O=C(Cc1ccc(Br)cc1)OCC(=O)N1CCc2ccccc2C1,1,8,-11,18*,-8,-16,7,8
Cc1noc(C)c1-c1nnc(-c2ccc(C(F)(F)F)cc2)o1,1,x,-25,x,-9,-29,x,x
CCc1cccc(CC)c1NC(=O)Cn1c(-c2ccccc2Cl)nc2ccccc21,1,8,-4,24*,1,-2,13,11
NS(=O)(=O)c1ccc(CCNC(=O)c2cc(-c3cc(Cl)ccc3O)n[nH]2)cc1,2,x,4,x,0,1,x,x
CC12CCC(C/C1=N\N=C1\NC(=O)/C(=C\c3ccc(Cl)cc3)S1)C2(C)C (centres undefined),1,4,6,37*,-19,0,44*,55*
O=C(Nc1ccccc1NC(=O)NC1CCCCC1)NC1CCCCC1,-4,1,0,3,-7,-1,x,x
c1ccc(CSc2nnc(-c3cccs3)n2Cc2ccco2)cc1,1,15,8,19*,5,6,11,10
SMILES,S1P4 ag,NPY-Y1 antag,NPY-Y2 PAM-ag,NPY-Y2 antag,S1P4 antagonist,NPY-Y1 PAM-ag,NPY-Y1 antag ct,NPY2 antag conf
CCNC(=O)CSc1nnc(-c2ccccc2)n1-c1ccc(OCC)cc1,0,3,-15,-2,-20,6,x,x
NS(=O)(=O)c1ccc(Cl)cc1[N+](=O)[O-],-2,x,2,x,8,-7,x,x
O=C(c1cc(-c2cccs2)on1)N1CCc2ccccc2C1,3,14,-6,29*,-9,-33,17,17
CC1CCN(C(=O)c2ccc3c(c2NCCO)C(=O)c2ccccc2C3=O)CC1,-1,-9,31,-7,-5,16,x,x
C/C(=N\Nc1ccc([N+](=O)[O-])cc1)c1cc2ccccc2o1,0,1,9,x,15,22,x,x
COc1ccccc1CNC(=O)C1CCN(Cc2nc(-c3cccc(Cl)c3)oc2C)CC1,-3,7,5,2,-2,-6,x,x
Cc1cccc(COCC(CC(C)C)N2CCN(C(=O)c3ccc(C(C)(C)C)cc3)CCC2=O)c1 (centres undefined),2,10,-5,19*,14,-40,17,11
O=C(Nc1ccc2c(c1)OCO2)c1nn(-c2ccccc2)c(=O)c2ccccc12,-2,-2,-19,17*,-13,-35,11,9
C=CCN(CC(=O)Nc1c(C)cccc1CC)C(=O)SCCC,5,20,-14,10,-12,-15,x,x
COc1ccc(C(=O)Nc2cccc(C)c2)cc1S(=O)(=O)N1CCOCC1,1,2,6,6,-35,0,x,x
Cc1cc(C)nc(N/N=C/C2=C(N3CCOCC3)C(=C/c3ccccc3)/CC2)n1,0,17,6,76*,3,0,56*,72*
O=C(CCc1nc(-c2ccccc2)c(-c2ccccc2)o1)OCc1ccc(Br)cc1,1,5,-16,18*,-3,-8,12,20*
COCCN(C(=O)Cn1nnc2ccccc21)C(C(=O)NC1CCCCC1)c1ccc(OC)cc1OC (centres undefined),3,20,-53,19*,-19,-95,18,17
CCOc1ccc2nc(NS(=O)(=O)c3ccc(NC(C)=O)cc3)sc2c1,-1,0,5,1,8,0,x,x
COc1ccc(CNC(=O)C(CCSC)NC(=O)c2ccco2)cc1 (centres undefined),-3,3,-4,2,-18,2,x,x
O=C(NC1CCCCC1)C(c1ccco1)N(Cc1cccnc1)C(=O)C1COc2ccccc2O1 (centres undefined),1,15,-5,19*,-26,-20,4,6
O=C(NC1CCCC1)C(c1ccsc1)N(CCc1ccccc1)C(=O)Cc1cccs1 (centres undefined),0,8,13,34*,4,4,21*,13
CC(C)Cn1cc(C(=O)N2CCOCC2)c2c3ccccc3n(C)c2c1=O,0,0,-7,4,-10,-11,x,x
CCOC(=O)N/N=C(\C)c1ccc(-n2cnnn2)cc1,1,4,15,x,-7,-2,x,x
COc1cccc(CN(C)C(=O)c2cc(COc3c(F)cccc3F)on2)c1,-2,12,-35,x,-3,-31,x,x
